A short description of data set [1]: Half life in Beagle dog at 1 mg/kg, iv through bolus administration. The data set is classed as ADME, organism-based, Canis lupus familiaris. The settings on record: in vivo.
A short description of data set [2]: Apparent volume of distribution in Wistar rat at 1 mg/kg, iv. The data set is classed as ADME, organism-based. The note with it: in vivo, read-out: Vz.
Data set [3] can be described thus: Oral bioavailability in Wistar rat at 1 mg/kg administered via gavage. It is filed as ADME, organism-based. The settings on record: in vivo.
A short description of data set [4]: Half life in Wistar rat at 1 mg/kg, iv. It is filed as ADME, organism-based. The settings on record: in vivo.
For data set [5], the system named is Rattus norvegicus. The data set can be described thus: In vivo inhibition of PI3Kdelta in Wistar rat assessed as reduction in ConA-induced increase in plasma IL2 production administered through oral gavage 1 hr prior to ConA measured 90 mins post ConA challenge by ELISA. It is filed as functional. The settings on record: read-out: ID50 (the source's name).
Data set [6] can be described thus: AUC in Beagle dog at 1 mg/kg, iv through bolus administration. It is filed as ADME, organism-based, Canis lupus familiaris. The settings on record: in vivo.
Data set [7] can be described thus: AUC in Wistar rat at 1 mg/kg, iv. The data set is classed as ADME, organism-based. The settings on record: in vivo. The gist of the method:
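Wistar rats received a single 1 mg/kg intravenous dose. Plasma samples were collected and AUC was calculated from them, along with half-life, clearance and steady-state volume of distribution. Values are means of two animals (n=2).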

For data set [8], the system named is Rattus norvegicus. The data set is described as follows: Anti-inflammatory activity in Brown Norway rat assessed as reduction in OVA-induced eosinophil infilteration to bronchoalveolar lavage administered orally bid 1 hr prior to OVA challenge on day 14 and 6 hrs post OVA challenge on day 21 measured 24 hrs post last OVA challenge by microscopic method. The data set is classed as functional. The settings on record: po, read-out: ID50 (the source's name).

Data set [9] is described as follows: Apparent volume of distribution in Beagle dog at 1 mg/kg, iv through bolus administration. The data set is classed as ADME, organism-based, Canis lupus familiaris. The settings on record: in vivo, read-out: Vz.
Data set [10] in a line: Clearance in Beagle dog at 1 mg/kg, iv through bolus administration. The settings on record: in vivo.
Data set [11] can be described thus: Drug metabolism in rat liver microsomes assessed as disappearance of parent compound at 5 uM after 30 mins in presence of NADPH by UPLC-MS/MS analysis. For orientation: Liver microsomes are vesicles of endoplasmic reticulum, rich in cytochrome P450 enzymes.
The nature of data set [12]: Clearance in Wistar rat at 1 mg/kg, iv. The note with it: in vivo.
Data set [13] is described as follows: Drug metabolism in human liver microsomes assessed as disappearance of parent compound at 5 uM after 30 mins in presence of NADPH by UPLC-MS/MS analysis.
The target of data set [14] is PI3-kinase p110-delta/p85-alpha (Homo sapiens, UniProt O00329). The data set is described as follows: Inhibition of full length recombinant human N-terminal His6-tagged PI3K p110delta/human p85alpha expressed in baculovirus infected sf21 cells using PIP2 as substrate preincubated for 30 mins followed by substrate addition by HTRF assay. (In general: In TR-FRET formats the signal depends on donor and acceptor labels being close together.)

Data set [15] in a line: Volume of distribution at steady state in Wistar rat at 1 mg/kg, iv. It is filed as ADME, organism-based. The settings on record: in vivo, read-out: Vdss.
The target in data set [16] is T1, Phosphatidylinositol 4,5-bisphosphate 3-kinase catalytic subunit delta isoform (Homo sapiens, UniProt O00329).
T1 sequence (O00329 whole entry): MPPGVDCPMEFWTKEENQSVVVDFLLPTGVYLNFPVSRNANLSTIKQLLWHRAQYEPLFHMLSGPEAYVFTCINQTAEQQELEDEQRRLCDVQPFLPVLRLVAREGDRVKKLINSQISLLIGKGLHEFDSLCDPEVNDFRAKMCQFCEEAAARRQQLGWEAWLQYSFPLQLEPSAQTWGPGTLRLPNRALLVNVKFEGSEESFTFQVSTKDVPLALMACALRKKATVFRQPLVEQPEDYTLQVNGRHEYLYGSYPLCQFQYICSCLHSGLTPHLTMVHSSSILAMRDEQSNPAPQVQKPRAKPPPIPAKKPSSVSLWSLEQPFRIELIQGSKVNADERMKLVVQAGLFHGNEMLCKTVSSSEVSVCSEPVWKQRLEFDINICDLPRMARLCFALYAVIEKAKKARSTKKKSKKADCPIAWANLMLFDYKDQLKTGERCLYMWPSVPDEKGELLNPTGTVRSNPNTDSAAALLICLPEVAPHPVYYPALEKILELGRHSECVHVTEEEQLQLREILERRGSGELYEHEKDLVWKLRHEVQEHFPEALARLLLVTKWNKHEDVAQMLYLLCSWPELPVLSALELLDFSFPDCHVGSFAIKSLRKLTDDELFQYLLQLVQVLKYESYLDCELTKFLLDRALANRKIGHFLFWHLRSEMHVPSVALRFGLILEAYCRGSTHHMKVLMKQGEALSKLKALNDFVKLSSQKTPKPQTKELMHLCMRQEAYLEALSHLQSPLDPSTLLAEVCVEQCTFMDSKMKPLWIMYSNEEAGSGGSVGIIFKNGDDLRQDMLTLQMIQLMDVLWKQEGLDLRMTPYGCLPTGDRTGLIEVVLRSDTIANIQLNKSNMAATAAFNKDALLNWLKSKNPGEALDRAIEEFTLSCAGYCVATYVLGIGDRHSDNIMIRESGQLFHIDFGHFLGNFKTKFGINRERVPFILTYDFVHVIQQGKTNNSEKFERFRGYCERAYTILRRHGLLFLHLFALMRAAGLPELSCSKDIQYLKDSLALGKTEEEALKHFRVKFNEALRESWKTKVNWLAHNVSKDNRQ
The data set can be described thus: Inhibition of PI3Kdelta in human THP1 cells assessed as reduction in MCSF-stimulated akt phosphorylation at Thr308 preincubated for 30 mins followed by MCSF stimulation for 3 mins by ELISA. It is filed as cell-based, THP-1. In short, it runs like this: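 THP-1 cells exposed to compound for 30 min, then stimulated with MCSF at EC80 for 3 min; lysates assayed by ELISA for pAkt (Thr308).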
(In an ELISA, binding on a coated surface is turned into a signal by an enzyme label.)

Sequence of PI3-kinase p110-delta/p85-alpha (P27986 whole entry, one chain of several): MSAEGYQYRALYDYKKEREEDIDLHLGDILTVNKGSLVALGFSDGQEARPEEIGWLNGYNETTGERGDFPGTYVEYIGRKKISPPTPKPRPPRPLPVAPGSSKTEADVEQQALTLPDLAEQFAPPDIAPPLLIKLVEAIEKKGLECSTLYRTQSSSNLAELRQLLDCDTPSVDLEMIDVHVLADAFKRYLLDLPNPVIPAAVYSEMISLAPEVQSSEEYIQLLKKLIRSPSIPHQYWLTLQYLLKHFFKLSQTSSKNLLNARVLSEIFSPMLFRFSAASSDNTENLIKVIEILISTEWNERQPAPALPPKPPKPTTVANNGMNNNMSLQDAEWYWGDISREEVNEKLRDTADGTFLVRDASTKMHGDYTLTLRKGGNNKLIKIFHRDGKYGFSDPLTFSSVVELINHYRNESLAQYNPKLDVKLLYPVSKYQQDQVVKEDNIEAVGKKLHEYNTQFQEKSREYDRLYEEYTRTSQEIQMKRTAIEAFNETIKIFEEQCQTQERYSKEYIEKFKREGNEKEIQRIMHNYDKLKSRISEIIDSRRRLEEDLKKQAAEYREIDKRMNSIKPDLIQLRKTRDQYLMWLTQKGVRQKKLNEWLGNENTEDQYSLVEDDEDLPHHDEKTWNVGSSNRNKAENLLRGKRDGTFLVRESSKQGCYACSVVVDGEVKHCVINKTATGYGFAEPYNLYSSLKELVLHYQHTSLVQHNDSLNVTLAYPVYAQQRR

Consider `CC[C@H](Nc1ncnc2[nH]cnc12)c1nc2cccc(F)c2c(=O)n1-c1ccccc1` [IDELALISIB], for which the half-life in data set [1] was 1.6 h; in data set [4], 0.8 h. Further, the Vd in [2] was 2.2 L/kg; in data set [9] it was 2.5 L/kg. The bioavailability in data set [3] came out at 68%. Besides, the ED50 in [5] amounted to 1.6 mg/kg; in data set [8] it was 15 mg/kg. Besides, the AUC came to 924 ng·h/mL in [6] and 512 ng·h/mL in data set [7].
For `C[C@H](Nc1ncnc(N)c1C#N)c1nn2ccc(C(F)(F)F)c2c(=O)n1-c1ccccc1`, the half-life in data set [1] is 4.2 h; in data set [4], 3.3 h. Besides, the figures for the Vd in [2] and in [9] were 2.4 L/kg and 1.5 L/kg, respectively. Further, the values for the clearance in data set [10] and in [12] were 4.2 mL/min/kg and 8.6 mL/min/kg, respectively. In addition, the bioavailability in [3] was found to be 113%. Further, the results for the metabolised at 0.5 h, 5 µM in data set [11] and in data set [13] were 16% and 37%, respectively. Also, the figures for the AUC in data set [6] and in [7] were 3940 ng·h/mL and 2040 ng·h/mL, respectively. Besides, the half-inhibitory concentration (IC50) in data set [14] was 3 nM.
`C[C@H](Nc1ncnc(N)c1C#N)c1nn2cccc2c(=O)n1-c1ccccc1` had a half-life in data set [4] of 0.9 h. Besides, the metabolised at 0.5 h, 5 µM in [11] was 15%; in [13], 24%. In addition, the exposure (AUC) in data set [7] was found to be 386 ng·h/mL. This molecule also showed a clearance in data set [12] of 43.5 mL/min/kg. The Vd in [15] was determined as 1.9 L/kg.
`N#Cc1c(N)ncnc1N[C@@H](CCO)c1nn2cccc2c(=O)n1-c1ccccc1` gave a half-life in data set [4] of 1.1 h. The exposure (AUC) in data set [7] worked out at 450 ng·h/mL. In data set [12], the clearance was 36.8 mL/min/kg. In data set [13], the metabolised at 0.5 h, 5 µM is 7%. The Vd in data set [15] stood at 1.6 L/kg. Moreover, the concentration for half-maximal inhibition (IC50) is 16 nM in data set [16] and 4.8 nM in data set [14].
As to `C[C@H](Nc1ncnc(N)c1C#N)c1nn2ccc(F)c2c(=O)n1-c1ccccc1`, the metabolised at 0.5 h, 5 µM in data set [11] amounted to 9%; in data set [13] it was 13%. For the same molecule, the IC50 turned out to be 3.8 nM in [16] and 1.1 nM in [14].
For the molecule `C[C@H](Nc1ncnc(N)c1C#N)c1nn2ccc(CO)c2c(=O)n1-c1ccccc1`, the metabolised at 0.5 h, 5 µM was determined as 7% in [11] and 23% in [13]. The IC50 in [16] was found to be 35 nM; in [14], 4.3 nM.
On the same counts, the results for `C[C@H](Nc1ncnc(N)c1C#N)c1nn2c(C#N)ccc2c(=O)n1-c1ccccc1` are 24%, 22%, 11 nM and 4 nM.
On the same counts, the results for `C[C@H](Nc1ncnc(N)c1C#N)c1nn2cc(F)cc2c(=O)n1-c1ccccc1` are 23%, 34%, 51 nM and 17 nM.
`CC[C@H](Nc1ncnc(N)c1C#N)c1nn2cccc2c(=O)n1-c1ccccc1`: the metabolised at 0.5 h, 5 µM in data set [11] and in data set [13] was 32% in each case. Further, the IC50 in [16] turned out to be 18 nM; in [14], 11 nM.
As to `N#Cc1c(N)ncnc1NC(CO)c1nn2cccc2c(=O)n1-c1ccccc1` (single isomer, unassigned), the metabolised at 0.5 h, 5 µM in [11] came to 24%; in data set [13], 31%. For the same molecule, the values for the IC50 in data set [16] and in data set [14] were 51 nM and 13 nM, respectively.
For `Cc1ccn2nc([C@H](C)Nc3ncnc(N)c3C#N)n(-c3ccccc3)c(=O)c12` the same measures were 44%, 80%, 1.6 nM and 1.1 nM.

The term half-life denotes the time in which the quantity being followed falls by half. A higher half-life goes with slow loss. A word on the AUC: it is the area under the concentration-time curve, a measure of exposure. Low readings indicate less exposure, high ones more exposure. As a reminder, the clearance is the volume of plasma or blood freed of the substance per unit of time. Read a high clearance as efficient removal. Broadly, the IC50 is the concentration that gives 50% inhibition.

The values are drawn from ChEMBL document CHEMBL3872285, “Discovery of a Potent, Selective, and Orally Available PI3Kδ Inhibitor for the Treatment of Inflammatory Diseases” (ACS Med Chem Lett, 2017).
